Reference: ChEMBL document CHEMBL5154784, “Design, Synthesis, Biological Evaluation, and Computational Studies of Novel Ureidopropanamides as Formyl Peptide Receptor 2 (FPR2) Agonists to Target the Resolution of Inflammation in Central Nervous System Disorders” (J Med Chem, 2022)

How the values were obtained:
fMet-Leu-Phe receptor [1] = target: T1, fMet-Leu-Phe receptor (Homo sapiens, UniProt P21462); experiment: Agonist activity at human FPR1 transfected in human HL-60 cells assessed as increase in calcium mobilization measured every 5 seconds for 240 secs by Fluo-4-AM dye based fluorescence assay; format: functional, cell-based
T1 sequence (P21462 whole entry): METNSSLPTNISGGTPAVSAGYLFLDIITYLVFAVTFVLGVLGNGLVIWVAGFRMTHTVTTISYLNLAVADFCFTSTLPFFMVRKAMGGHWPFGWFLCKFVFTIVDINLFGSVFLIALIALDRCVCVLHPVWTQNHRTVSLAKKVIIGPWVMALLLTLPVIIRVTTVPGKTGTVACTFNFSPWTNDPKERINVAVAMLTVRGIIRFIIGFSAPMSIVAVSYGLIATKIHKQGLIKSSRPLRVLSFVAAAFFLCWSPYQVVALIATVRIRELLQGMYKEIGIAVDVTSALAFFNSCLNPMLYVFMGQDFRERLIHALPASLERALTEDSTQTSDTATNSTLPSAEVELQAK

[2] = Metabolic stability in rat liver microsomes assessed as compound remaining at 10 uM preincubated for 10 mins followed by NADPH addition and measured after 30 mins by HPLC analysis; format: ADME, Microsome; conditions: time 40 min, read-out: Stability
In short: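 Rat liver microsomes (1.0 mg/mL protein), compound 10 μM final in 100 mM potassium phosphate pH 7.4, pre-incubated 10 min at 37 °C, then NADPH regenerating system added. After 30 min, % parent remaining by HPLC-DAD (C18, MeOH/H2O 80:20) versus incubation without NADPH system.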

fMet-Leu-Phe receptor [3] = target: T1, fMet-Leu-Phe receptor; experiment: Antagonist activity at human FPR1 transfected in human HL-60 cells assessed as inhibition of fMLF-induced intracellular calcium mobilization preincubated for 10 mins followed by fMLF addition and measured every 5 seconds for 240 secs by Fluo-4-AM dye based fluorescence assay; format: functional, cell-based
[4] = target: T2, N-formyl peptide receptor 2 (Homo sapiens, UniProt P25090); experiment: Agonist activity at human FPR2 transfected in human HL-60 cells assessed as increase in calcium mobilization measured every 5 seconds for 240 secs by Fluo-4-AM dye based fluorescence assay; format: functional, cell-based
T2 sequence (P25090 whole entry): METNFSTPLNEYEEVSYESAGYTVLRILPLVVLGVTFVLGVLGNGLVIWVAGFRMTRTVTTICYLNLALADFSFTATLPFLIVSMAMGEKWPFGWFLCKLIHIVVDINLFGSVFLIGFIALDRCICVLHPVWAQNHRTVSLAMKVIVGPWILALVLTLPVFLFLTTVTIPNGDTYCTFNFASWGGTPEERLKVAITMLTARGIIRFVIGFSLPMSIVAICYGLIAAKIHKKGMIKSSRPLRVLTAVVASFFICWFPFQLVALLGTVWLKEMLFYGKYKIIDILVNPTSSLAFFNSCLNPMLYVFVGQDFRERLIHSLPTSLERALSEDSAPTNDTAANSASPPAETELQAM

[5] = target: T2, N-formyl peptide receptor 2; experiment: Antagonist activity at human FPR2 transfected in human HL-60 cells assessed as inhibition of WKYMVM-induced intracellular calcium mobilization preincubated for 10 mins followed by WKYMVM addition measured every 5 seconds for 240 secs by Fluo-4-AM dye based fluorescence assay; format: functional, cell-based
In short: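 Fluo-4-loaded FPR2-HL60 cells pre-incubated 10 min with compound (1% DMSO final), then challenged with 5 nM WKYMVM. Maximum change over baseline taken as response. IC50 by four-parameter logistic regression of at least 5–6 point curves.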

[6] = target: T3, N-formyl peptide receptor 2 (Homo sapiens) (UniProt P25090); experiment: Agonist activity at human FPR2 transfected in HL-60 cells assessed as induction of intracellular calcium ions mobilization using WKYMVM as substrate preincubated for 10 mins followed by substrate addition and measured every 5 seconds for 240 secs by Fluo-4-AM dye based fluorescent assay relative to control; format: functional, cell-based; conditions: filed as agonist
T3 sequence (whole entry): T2 sequence (P25090 whole entry)

[7] = Cytotoxicity against mouse N9 cells assessed as reduction in cell viability incubated for 48 hrs by MTT assay; format: toxicity, cell-based
In short: (§1)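 MTT 0.5 mg/mL added for 3–4 h at 37 °C, formazan dissolved in DMSO/EtOH 1:1, absorbance read at 570 and 630 nm. Mean ± SD from at least two to three experiments in triplicate.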

[8] = Cytotoxicity against mouse N9 cells assessed as reduction in cell viability at 1 to 100 uM incubated for 48 hrs by MTT assay relative to control; format: toxicity, cell-based; conditions: n9, 48 h, dose 1-100 µM; in short: as §1
[9] = Drug concentration in CD-1 mouse brain at 10 mg/kg, ip measured after 8 hrs by UPLC analysis; format: ADME, organism-based; conditions: read-out: Ct
In short: (§2)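 Male CD-1 mice (25–30 g) given 10 mg/kg i.p. in 5% DMSO/10% solutol HS 15/85% water, n = 3 per time point. Brains taken after decapitation under anesthesia, homogenized in four volumes 0.1 N HEPES. Plasma drawn by cardiac puncture. Acetonitrile precipitation with rolipram internal standard, UPLC quantification. Brain-to-plasma ratio taken from paired brain and plasma levels.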

[10] = Cytotoxicity against mouse N9 cells assessed as reduction in cell viability by measuring LDH release at 0.5 to 5 uM incubated for 24 hrs by LDH assay; format: toxicity, cell-based; conditions: n9, 24 h, dose 0.5-5 µM
In short: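 N9 cells (2 × 10^4/well) given compound at 0.5 or 5 μM, alone or with LPS (E. coli O111:B4, 100 ng/mL) added 30 min later, for 24 h at 37 °C. Released LDH measured in supernatant (30 min, room temperature, 490/630 nm). Expressed as % of untreated cells, mean ± SEM, at least three experiments in triplicate.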

[11] = AUC (infinity) in CD-1 mouse at 10 mg/kg, ip measured after 30 mins by UPLC analysis; format: ADME, organism-based; set-up: time 30 min, dose 10 mg/kg, route ip; conditions: in vivo, 0.5 h
In short: (§3)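 Male CD-1 mice (25–30 g) dosed i.v. 1 mg/kg or i.p. 10 mg/kg in 5% DMSO/10% solutol HS 15/85% sterile water, n = 3 per time point. Cardiac-puncture blood under isoflurane: i.v. 0.083–8 h, i.p. 0.25–24 h. K2EDTA plasma, protein precipitation with acetonitrile (rolipram internal standard), UPLC on C18 column.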

[12] = Clast in CD-1 mouse at 1 mg/kg, iv measured upto 4 hrs by UPLC analysis; format: ADME, organism-based; conditions: in vivo, read-out: Clast; in short: as §3
[13] = Cmax in CD-1 mouse at 1 mg/kg, iv measured after 5 mins by UPLC analysis; format: ADME, organism-based; set-up: time 5 min, dose 1 mg/kg, route iv; conditions: in vivo; in short: as §3
[14] = AUC (infinity) in CD-1 mouse at 1 mg/kg, iv measured upto 4 hrs by UPLC analysis; format: ADME, organism-based; set-up: time < 4 hrs, dose 1 mg/kg, route iv; conditions: in vivo; in short: as §3
[15] = Cmax in CD-1 mouse at 10 mg/kg, ip measured after 30 mins by UPLC analysis; format: ADME, organism-based; set-up: time 30 min, dose 10 mg/kg, route ip; conditions: in vivo, 0.5 h; in short: as §3
[16] = Tlast in CD-1 mouse at 10 mg/kg, ip by UPLC analysis; format: ADME, organism-based; conditions: in vivo; in short: as §3
[17] = Drug concentration in CD-1 mouse brain at 10 mg/kg, ip measured after 2 hrs by UPLC analysis; format: ADME, organism-based; conditions: read-out: Ct; in short: as §2
[18] = Neurotoxicity against Sprague-Dawley rat primary microglial cells assessed as reduction in cell viability by measuring LDH release at 0.1 uM incubated for 24 hrs by LDH assay; format: toxicity, cell-based; conditions: microglia
In short: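 Sprague–Dawley rat neonatal cortical microglia (>95% Iba-1+), switched to 1% FBS medium 1 h before treatment. Compound 0.1 μM for 1 h, then LPS 100 ng/mL for 24 h; WRW4 10 μM given 30 min before in some sets, 0.1% vehicle. Supernatant LDH read at 540 nm, % of vehicle controls, mean ± SEM.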

[19] = Antiinflammatory activity against Sprague-Dawley rat primary microglial cells assessed as reduction in IL-1beta expression at 0.1 uM incubated for 1 hr by ELISA method (reference value: 100 +/- 13 %); format: functional, Microglia; set-up: scale not given: the % may be the effect or the level left
Microglia = experiment: Anti-inflammatory activity against Sprague-Dawley rat primary microglial cells assessed as reduction in IL-10 expression at 0.1 uM incubated for 1 hr by ELISA method (reference value: 100 +/- 3.9 %); format: functional; set-up: scale not given: the % may be the effect or the level left
[20] = Antiinflammatory activity against Sprague-Dawley rat primary microglial cells assessed as reduction in IL-6 expression at 0.1 uM incubated for 1 hr by ELISA method (reference value: 100 +/- 2.16 %); format: functional, Microglia; set-up: scale not given: the % may be the effect or the level left
[21] = Antiinflammatory activity against Sprague-Dawley rat primary microglial cells assessed as reduction in TNF-alpha expression at 0.1 uM incubated for 1 hr by ELISA method (reference value: 100 +/- […]); format: functional, Microglia; set-up: scale not given: the % may be the effect or the level left

Molecule	EC50 (fMet-Leu-Phe receptor [1]) [µM]	remaining at 0.5 h, 10 µM [2] [%]	IC50 (fMet-Leu-Phe receptor [3]) [µM]	EC50 [4] [µM]	IC50 [5] [µM]	Efficacy [6] [%]	EC50 at 48 h [7] [µM]	Activity [8] [%]	Activity [10]	other results
N#Cc1ccc(C[C@@H](NC(=O)Nc2ccc(F)cc2)C(=O)N2CCCc3ccccc32)cc1	0.44	7	17.4	0.25	0.012	175	13.7	–	–	–
N#Cc1ccc(C[C@@H](NC(=O)Nc2ccc(F)cc2)C(=O)N2CCCC2)cc1	26.4	61	43.9	5.2	16.5	105	> 100	59	–	–
N#Cc1ccc(C[C@@H](NC(=O)Nc2ccc(F)cc2)C(=O)N2CCC(F)(F)CC2)cc1	–	62	–	–	–	–	> 100	40	–	–
N#Cc1ccc(C[C@H](NC(=O)Nc2ccc(F)cc2)C(=O)N2CCc3ccc(F)cc32)cc1	–	–	–	–	–	–	–	–	Non-Toxic	concentration at 8 h [9]: 15.7 ng/g; AUC [11]: 731 ng·h/mL; concentration at 4 h [12]: 14.1 ng/mL; Cmax [13]: 1380 ng/mL; AUC [14]: 613 ng·h/mL; Cmax [15]: 192 ng/mL; Tlast [16]: 8 h; concentration at 2 h [17]: 37 ng/g; Activity [18]: Non-Toxic
N#Cc1ccc(C[C@H](NC(=O)Nc2ccc(F)cc2)C(=O)NCC2(c3ccc(F)c(Cl)c3)CC2)cc1	–	–	–	–	–	–	3.26	–	Non-Toxic	–
N#Cc1ccc(C[C@H](NC(=O)Nc2ccc(F)cc2)C(=O)N2CCc3cc(F)ccc32)cc1	4.8	19	–	0.16	0.21	110	29.4	–	Non-Toxic	–
N#Cc1ccc(C[C@H](NC(=O)Nc2ccc(F)cc2)C(=O)NC2CCCCNC2=O)cc1 (some centres undefined)	0.78	85	3.5	0.17	0.35	105	> 100	53	Non-Toxic	–
N#Cc1ccc(C[C@H](NC(=O)Nc2ccc(F)cc2)C(=O)N2CCCC2)cc1	15.3	–	33.8	3.1	6.4	100	> 100	55	–	–
N#Cc1ccc(C[C@H](NC(=O)Nc2ccc(F)cc2)C(=O)N2CCc3ccccc32)cc1	–	22	–	0.026	0.01	–	–	–	Non-Toxic	Activity [18]: Non-Toxic
H-WRWWWW-NH2	–	–	–	–	–	–	–	–	–	Activity [19]: 103%; Activity (Microglia): 103%; Activity [20]: 108%; Activity [21]: 121%
N#Cc1ccc(C[C@H](NC(=O)Nc2ccc(F)cc2)C(=O)N2CCCc3ccccc32)cc1	1.2	10	24.2	0.27	0.013	120	14.7	–	Toxic	–
N#Cc1ccc(C[C@@H](NC(=O)Nc2ccc(F)cc2)C(=O)NC2CCCCNC2=O)cc1 (some centres undefined)	4.2	78	40.4	1	3.8	140	> 100	36	–	–
N#Cc1ccc(C[C@H](NC(=O)Nc2ccc(F)cc2)C(=O)N2CCC(F)(F)CC2)cc1	–	67	–	19.5	30.1	80	> 100	9	–	–
